We go through 16 compounds from PubChem BioAssay.

Active and inactive are the calls of the source.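 How the source made its calls, unless noted: active means Her2 level under about 52% in both replicate screens, with viability over 70% of control (limit read from the data); inconclusive means Her2 under the limit in one screen only, or viability under 70%; inactive means Her2 level above the set limit.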

Test [1] can be described thus: reducers of endogenous Her2 protein level, primary screen, SKBR3 breast tumor cells, AlphaScreen, ATP viability (AID 461).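 On Her2 level: lower value means less Her2 protein in the cells.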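 On viability: percent of carrier control wells set as 100% viability.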 The conditions noted are these: 18-24 h, measured here: SKBR3 viability, ATP luminescence, at 10 µM. A general note: Bead proximity is the source of the signal in Alpha formats.
Test [2] concerns the target Receptor tyrosine-protein kinase erbB-2 (Homo sapiens) (UniProt P04626). Described as above. The conditions noted are these: 18-24 h, at 10 µM, stronger effect = lower value.
The nature of test [3]: SK-BR-3 cell growth inhibitors, pilot screen, 24 h, human (AID 572;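 active means viability at or below 10% of carrier control in both of two separate runs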;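 further: compound exposure lasted between 18 and 24 h rather than exactly 24 h; 100% = carrier-treated control wells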). The conditions noted are these: SK-BR-3 viability, CellTiter-Glo luminescence, at 10 µM, stronger effect = lower value.
The nature of test [4]: HUVEC growth inhibition – cell-based, human, primary screen (AID 575;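 active means viability at or below 30% in both replicate assays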;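 further: 100% = median of untreated cell wells with 0.1% DMSO on each plate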). The conditions noted are these: HUVEC proliferation, CellTiter-Glo luminescence, 72 h; at 10 µM; stronger effect = lower value. The method in brief:
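System: primary human umbilical vein endothelial cells; Quantity: 1250 endothelial cells in each well; Buffer or medium: supplemented EBM, 2% fetal bovine serum; Doses: one dose, 10 µM final, 0.1% DMSO; Incubation: 72 h compound incubation; Technique: ATP-based CellTiter-Glo luminescent read; Evaluation: percent of median DMSO-control luminescence; Controls: vehicle and MePR control wells.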
A general note: In ATP-based viability assays light output follows the ATP content of the culture.

The nature of test [5]: growth inhibitors of H69AR lung tumor, primary screen, human, duplicate replicates (AID 580;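 active means viability at or under a set limit in both replicates, limit being median viability minus 3 SD, cut at about 48% in these data, passing the limit was not always enough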;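 further: 100% = mean luminescence of untreated wells and 0% = no signal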). The conditions noted are these: H69AR lung tumor cells viability, ATP luminescence, 72 h; at 10 µM; stronger effect = lower value.
The nature of test [6]: reversal of MRP1-mediated doxorubicin resistance, pilot screen, H69AR cells, doxorubicin co-treatment (AID 601;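 active means viability loss from added drug above about 55%, and viability with drug at most 40%, in both replicates, limit read from the data, passing the limit was not always enough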). The conditions noted are these: CellTiter-Glo, 72 h, at 10 µM; for differential viability (reversal): stronger effect = higher value.
The nature of test [7]: 384-well plate pilot, post-Golgi transport modulator project, inhibition of yeast transport mutant growth (AID 636; in the data active means inhibition above about 31%). The conditions noted are these: absorbance 615 nm, about 18 h, stronger effect = higher value.
A short description of test [8]: growth suppression of yeast trafficking mutant, preliminary HTS, modulators of trafficking downstream of Golgi apparatus project, 1536-format plate, OD 615 nm (AID 637; in the data active means inhibition above about 30%). The conditions noted are these: yeast transport mutant growth, absorbance 615 nm, 18 h; stronger effect = higher value.
[9] abbreviates: H69AR cells + 2 uM doxorubicin, measured here: viability with 2 uM doxorubicin, stronger effect = lower value.
The mark [10] stands for this setting: H69AR cells, compound alone cytotoxicity.

Receptor tyrosine-protein kinase erbB-2 (Homo sapiens), sequence (P04626 whole entry, looked up): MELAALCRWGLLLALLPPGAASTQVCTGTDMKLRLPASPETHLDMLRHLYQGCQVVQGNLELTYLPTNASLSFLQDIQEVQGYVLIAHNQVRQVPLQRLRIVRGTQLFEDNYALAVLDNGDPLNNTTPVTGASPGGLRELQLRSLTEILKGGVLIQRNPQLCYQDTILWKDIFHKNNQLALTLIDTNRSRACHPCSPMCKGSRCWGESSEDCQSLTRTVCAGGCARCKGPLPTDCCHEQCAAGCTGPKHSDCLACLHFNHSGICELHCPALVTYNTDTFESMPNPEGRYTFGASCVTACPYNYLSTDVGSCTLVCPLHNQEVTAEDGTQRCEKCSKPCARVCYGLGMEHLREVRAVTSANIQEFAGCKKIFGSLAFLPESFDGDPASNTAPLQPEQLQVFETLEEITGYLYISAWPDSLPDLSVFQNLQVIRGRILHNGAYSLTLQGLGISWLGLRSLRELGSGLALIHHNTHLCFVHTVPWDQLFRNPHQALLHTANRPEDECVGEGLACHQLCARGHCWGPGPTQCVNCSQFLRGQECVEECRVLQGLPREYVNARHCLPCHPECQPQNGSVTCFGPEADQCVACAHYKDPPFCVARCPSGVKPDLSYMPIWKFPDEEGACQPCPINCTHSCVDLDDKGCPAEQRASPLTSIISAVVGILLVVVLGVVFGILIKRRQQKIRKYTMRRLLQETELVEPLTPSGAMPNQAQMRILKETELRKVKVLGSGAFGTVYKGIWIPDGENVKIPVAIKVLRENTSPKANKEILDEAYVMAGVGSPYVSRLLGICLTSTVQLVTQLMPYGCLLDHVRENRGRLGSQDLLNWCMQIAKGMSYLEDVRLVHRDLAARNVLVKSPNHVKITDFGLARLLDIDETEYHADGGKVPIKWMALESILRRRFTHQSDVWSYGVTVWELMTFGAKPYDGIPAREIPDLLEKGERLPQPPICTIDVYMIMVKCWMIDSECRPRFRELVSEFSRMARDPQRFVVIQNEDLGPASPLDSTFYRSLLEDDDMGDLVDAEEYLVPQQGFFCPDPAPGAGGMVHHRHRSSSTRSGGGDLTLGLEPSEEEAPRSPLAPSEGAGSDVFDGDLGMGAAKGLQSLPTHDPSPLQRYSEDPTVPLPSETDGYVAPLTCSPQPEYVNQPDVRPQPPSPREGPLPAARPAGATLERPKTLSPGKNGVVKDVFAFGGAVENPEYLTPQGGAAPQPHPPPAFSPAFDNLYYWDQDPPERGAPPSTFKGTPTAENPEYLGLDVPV

A word on the viability: it is a read-out of living cells in per cent, often relative to untreated cells. By inhibition is commonly meant the drop in the measured response relative to a control, in per cent. As for `Cc1cccc(CCNC(=O)CCc2nc(-c3ccccc3F)no2)c1`, the viability in test [1] was 91.5%; in test [3], 91.5% (inactive); in test [4] it was 89.1% (inactive); in test [5], 93.5% (inactive); in test [6] (setting [9]) it was 83.7%; in test [6] (setting [10]), 93.5%. The Her2 level in test [2] is 104% (inactive). Moreover, in test [6] (H69AR cells + 2 uM doxorubicin), the differential viability (reversal) was 9.82% (inactive). Further, the inhibition is -2.37% (inactive) in test [7] and -5% (inactive) in test [8].

For `C=CCn1c(=O)c2ccccc2n2c(SCC(=O)Nc3cc(C)on3)nnc12`, the viability was 92.5% in test [1]; 92.5% (inactive) in test [3]; 87% (inactive) in test [4]; 98.3% (inactive) in test [5]; 87.7% in test [6] (setting [9]); 98.3% in test [6] (setting [10]). In addition, the Her2 level in test [2] was 89% (inactive). For the same compound, in test [6] (H69AR cells + 2 uM doxorubicin), the differential viability (reversal) is 10.6% (inactive). Also, the inhibition in test [7] is -3.65% (inactive); in test [8], 1.75% (inactive).

For the compound `CCOC(=O)c1cc(C)n(CCCN2CCOCC2)c1C`, the viability in test [1] was 90.5%; in test [3] it was 90.5% (inactive); in test [4], 92.4% (inactive); in test [5], 91.1% (inactive); in test [6] (setting [9]) it was 95.2%; in test [6] (setting [10]) it was 91.1%. In test [2], the Her2 level was 85% (inactive). For the same compound, in test [6] (H69AR cells + 2 uM doxorubicin), the differential viability (reversal) was -4.19% (inactive). The inhibition was -0.66% (inactive) in test [7] and 1.11% (inactive) in test [8].

As for `CC1=C(C(=O)OCCOC(C)C)C(c2cc3c(cc2Br)OCO3)C2=C(CCCC2=O)N1` (stereo not given), the viability was 102% in test [1]; 102% (inactive) in test [3]; 86.2% (inactive) in test [4]; 80.8% (inactive) in test [5]; 78.9% in test [6] (setting [9]); 80.8% in test [6] (setting [10]). For the same compound, in test [2], the Her2 level is 111% (inactive). For the same compound, in test [6] (H69AR cells + 2 uM doxorubicin), the differential viability (reversal) was 1.89% (inactive). Moreover, the inhibition in test [7] was -2.8% (inactive); in test [8] it was 6.07% (inactive).

As to `COc1ccc(C(=O)Nn2c(C3CCC3)nc3ccccc3c2=O)c(OC)c1`, the viability in test [1] was 93.5%; in test [3], 93.5% (inactive); in test [4], 85.8% (inactive); in test [5], 111% (inactive); in test [6] (setting [9]) it was 80.7%; in test [6] (setting [10]), 111%. Moreover, the Her2 level in test [2] is 97% (inactive). For the same compound, the differential viability (reversal) in test [6] (H69AR cells + 2 uM doxorubicin) is 30% (inactive). The figures for the inhibition in test [7] and in test [8] were -1.56% (inactive) and 1.9% (inactive), respectively.

As to `CC1(C)Cc2noc(N)c2C(C)(C)N1OC(=O)c1ccccc1`, the viability in test [1] was 107%; in test [3], 107% (inactive); in test [4] it was 104% (inactive); in test [5] it was 107% (inactive); in test [6] (setting [9]) it was 86.2%; in test [6] (setting [10]), 107%. Also, the Her2 level in test [2] is 132% (inactive). Moreover, the differential viability (reversal) in test [6] (H69AR cells + 2 uM doxorubicin) was 21.2% (inactive). For the same compound, the inhibition is 0% (inactive) in test [7] and -5.4% (inactive) in test [8].

On to `CC(C)OC(=O)c1cc(=O)[nH]c2ccccc12`, for which the viability in test [1] is 128%; in test [3] it was 128% (inactive); in test [4] it was 95.7% (inactive); in test [5], 102% (inactive); in test [6] (setting [9]) it was 80.7%; in test [6] (setting [10]), 102%. In addition, in test [2], the Her2 level was 79% (inactive). Further, in test [6] (H69AR cells + 2 uM doxorubicin), the differential viability (reversal) is 21.9% (inactive). Moreover, the inhibition in test [7] was -2.47% (inactive); in test [8] it was -2.22% (inactive).

For the compound `CC(NC(=O)Nc1ccccc1)C(c1cccs1)N1CCOCC1` (stereo not given), the viability was 108% in test [1]; 108% (inactive) in test [3]; 99.5% (inactive) in test [4]; 110% (inactive) in test [5]; 93.5% in test [6] (setting [9]); 110% in test [6] (setting [10]). For the same compound, the Her2 level in test [2] was 107% (inactive). For the same compound, the differential viability (reversal) in test [6] (H69AR cells + 2 uM doxorubicin) is 16.3% (inactive). The inhibition in test [7] was -0.38% (inactive); in test [8], 4.83% (inactive).

As for `O=S(=O)(Nc1ccn(-c2ccccc2)n1)c1ccc(Br)cc1`, the viability is 89% in test [1]; 89% (inactive) in test [3]; 85.7% (inactive) in test [4]; 87.5% (inactive) in test [5]; 93.7% in test [6] (setting [9]); 87.5% in test [6] (setting [10]). The Her2 level in test [2] was 86.5% (inactive). Also, in test [6] (H69AR cells + 2 uM doxorubicin), the differential viability (reversal) was -6.15% (inactive). For the same compound, the results for the inhibition in test [7] and in test [8] were -3.77% (inactive) and 0.16% (inactive), respectively.

Turning to `COC(=O)c1[nH]c2cc(OC)ccc2c1NC(=O)CCN1CCCCC1`, the viability in test [1] was 85%; in test [3] it was 85% (inactive); in test [4], 116% (inactive); in test [5], 98.2% (inactive); in test [6] (setting [9]), 95.8%; in test [6] (setting [10]), 98.2%. Moreover, the Her2 level in test [2] was 114% (inactive). Moreover, in test [6] (H69AR cells + 2 uM doxorubicin), the differential viability (reversal) is 2.35% (inactive). Also, the values for the inhibition in test [7] and in test [8] were -1.97% (inactive) and -4.43% (inactive), respectively.

`Cc1ccc(C)c(N2CCN(C(=O)c3ccc(CS(=O)(=O)c4ccccc4C)o3)CC2)c1`: the viability in test [1] was 82%; in test [3], 82% (inactive); in test [4] it was 50.8% (inactive); in test [5], 11.8% (active); in test [6] (setting [9]), 50.9%; in test [6] (setting [10]), 11.8%. The Her2 level in test [2] was 66.5% (inactive). Further, in test [6] (H69AR cells + 2 uM doxorubicin), the differential viability (reversal) was -39.1% (inactive). The inhibition in test [7] is -3.16% (inactive); in test [8], 1.27% (inactive).

Turning to `CS(=O)(=O)N1CCCC(C(=O)NCc2ccccc2Cl)C1` (stereo not given), the viability in test [1] was 99%; in test [3], 99% (inactive); in test [4], 107% (inactive); in test [5], 86.5% (inactive); in test [6] (setting [9]), 91.3%; in test [6] (setting [10]), 86.5%. In test [2], the Her2 level is 89% (inactive). For the same compound, the differential viability (reversal) in test [6] (H69AR cells + 2 uM doxorubicin) is -4.79% (inactive). The inhibition in test [7] was -1.3% (inactive); in test [8], -0.95% (inactive).

`CC1CN(c2nc(-c3ccccc3)nc3ccccc23)CC(C)O1` (stereo not given): the viability in test [1] was 91%; in test [3] it was 91% (inactive); in test [4], 88.2% (inactive); in test [5], 85.4% (inactive); in test [6] (setting [9]), 80.9%; in test [6] (setting [10]) it was 85.4%. Besides, the Her2 level in test [2] is 134% (inactive). Moreover, the differential viability (reversal) in test [6] (H69AR cells + 2 uM doxorubicin) was 4.54% (inactive). The inhibition in test [7] was -3.72% (inactive); in test [8] it was -5.67% (inactive).

As to `Cc1ccc(S(=O)(=O)N2CCCC2C(=O)n2nc(C)cc2C)cc1` (stereo not given), the viability in test [1] was 114%; in test [3] it was 114% (inactive); in test [4] it was 90.1% (inactive); in test [5], 83.5% (inactive); in test [6] (setting [9]) it was 80.9%; in test [6] (setting [10]), 83.5%. Moreover, in test [2], the Her2 level is 90% (inactive). The differential viability (reversal) in test [6] (H69AR cells + 2 uM doxorubicin) was 2.58% (inactive). Besides, the results for the inhibition in test [7] and in test [8] were -7.97% (inactive) and 3.67% (inactive), respectively.

Turning to `CNC(=O)CSc1nnc(-c2cc(C)cc(C)c2)o1`, the viability in test [1] is 94.5%; in test [3] it was 94.5% (inactive); in test [4] it was 93.4% (inactive); in test [5], 108% (inactive); in test [6] (setting [9]) it was 95.1%; in test [6] (setting [10]), 108%. Moreover, the Her2 level in test [2] is 99% (inactive). The differential viability (reversal) in test [6] (H69AR cells + 2 uM doxorubicin) was 13.4% (inactive). Moreover, the inhibition in test [7] is -3.07% (inactive); in test [8], -3.06% (inactive).

In the case of `CC(C(=O)OCn1nnc2ccccc2c1=O)N1C(=O)c2ccccc2C1=O` (stereo not given), the viability in test [1] was 110%; in test [3] it was 110% (inactive); in test [4], 93.9% (inactive); in test [5], 86.6% (inactive); in test [6] (setting [9]), 108%; in test [6] (setting [10]), 86.6%. Moreover, in test [2], the Her2 level was 100% (inactive). For the same compound, the differential viability (reversal) in test [6] (H69AR cells + 2 uM doxorubicin) is -21% (inactive). Further, the inhibition in test [7] is -1.45% (inactive); in test [8], 30.2% (active).
